Data reported in ChEMBL document CHEMBL4513216, “Probing the Open Global Health Chemical Diversity Library for Multistage-Active Starting Points for Next-Generation Antimalarials” (ACS Infect Dis, 2020).

Test: Toxicity liver stage against HepG2, at 10uM
Format: cell-based
Design: test concentration 10 uM, cell line HepG2-A16-CD81EGFP
Conditions: human, HepG2-A16-CD81EGFP cells; read-out: INHIBITION
In short: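 Uninfected HepG2-A16-CD81EGFP cells, 3 × 10^3 per well, 1536-well, plated on prespotted compound at 10 μM final, parasite-free screening media added to match infected plates; puromycin 10 μM positive, DMSO 0.5% negative; run in parallel with 48 h PbLuc assay at 37 °C, 5% CO2; viability by CellTiter-Glo luminescence, normalized to controls.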
Compound `CC(C)(C)c1nnnn1CC(=O)N(CCC#N)c1ccccc1` has a cytotoxicity at 10 µM of -14.2%. Work on `COC(=O)c1cccc(C(=O)N2CCN(c3cc(Cl)ccc3C)CC2)n1` yielded a cytotoxicity at 10 µM of 81.2%. With `Cc1cnc2n(c1=O)CC(C(=O)NCc1ccccc1Cl)CS2` (stereo unspecified) the cytotoxicity at 10 µM was -1.74%. In the case of `COc1ccc(S(=O)(=O)C2CCN(C(=O)c3cc(C)cs3)CC2)cc1`, the cytotoxicity at 10 µM is reported as 3.07%. With `CC(C)Nc1nc2c(c(NC3CC3)n1)CN(C(=O)c1ccnnc1)CC2` the cytotoxicity at 10 µM was -0.449%. For `CCS(=O)(=O)N1Cc2c(Cn3ccnc3)nn(C(C)C)c2C1`, the cytotoxicity at 10 µM was 11.5%. Compound `Cc1noc(C)c1CN1CC2(CCCCN2c2cncnc2)CC1=O` (stereo unspecified) has a cytotoxicity at 10 µM of 4.13%. Work on `Cc1ncsc1C(=O)N1CC[C@@H]2[C@@H](CC1)OCCN2c1cccnc1` yielded a cytotoxicity at 10 µM of 9.4%. For `Cc1cccc(N2CCN(c3ccn4c(=O)[nH]nc4n3)CC2)c1C`, the cytotoxicity at 10 µM was 36%. With `O=C(Nc1ccccc1)c1nn(C2CCS(=O)(=O)C2)c2c1CCCC2` (stereo unspecified) the cytotoxicity at 10 µM was -9.75%. `Cc1ccc(CN2CCC3(C2)C(=O)N(CC(C)C)c2ccccc23)s1` (stereo unspecified) gave a cytotoxicity at 10 µM of -0.324%. Work on `CC1CCC(NC(=O)c2nn(C)cc2Br)CC1` (stereo unspecified) yielded a cytotoxicity at 10 µM of -3.76%. Compound `Cc1nn(C)c2cnn(Cc3ccc(C(=O)N4CCN(C)CC4)o3)c12` has a cytotoxicity at 10 µM of 14.3%. `C[C@@]1(O)CCN(Cc2cc[nH]n2)C[C@H]1Oc1cccc(F)c1` gave a cytotoxicity at 10 µM of -6.86%. For `COc1ccc(CNC(=O)Nc2ccc(S(=O)(=O)C(F)F)cc2)cc1`, the cytotoxicity at 10 µM was 33.6%. Compound `CN(CC(=O)NC(C)(C)C)Cc1cccc2c1OCCO2` has a cytotoxicity at 10 µM of -26.5%. `CCn1ccnc1CN1CCCC1c1c(C)nn(C)c1OC` (stereo unspecified) gave a cytotoxicity at 10 µM of -0.386%. For `Cc1cc(C(N)=O)ccc1NC(=O)N1CCN(c2cccs2)CC1`, the cytotoxicity at 10 µM was 10.1%. In the case of `COc1cc(C(C)NCc2ncccc2C)ccc1SC(F)F` (stereo unspecified), the cytotoxicity at 10 µM is reported as -8.47%. In the case of `CN(Cc1ccc(C#N)cc1)c1ncc(C(N)=O)cc1Cl`, the cytotoxicity at 10 µM is reported as 18.5%. `Cc1ccc(CNCc2nnc3n2CC(C(F)(F)F)CC3)o1` (stereo unspecified) gave a cytotoxicity at 10 µM of 9.87%. `Cc1nc(CN2CCN(C(=O)CCc3cccnc3)CC2)no1` showed a cytotoxicity at 10 µM of -8.64%. With `CCC(CNC(=O)c1cncc(Br)c1)N1CCc2ccccc2C1` (stereo unspecified) the cytotoxicity at 10 µM was 13.4%. With `CCN(C(=O)C1CCC1)C(c1cccnc1)c1ccc2c(c1)CCO2` (stereo unspecified) the cytotoxicity at 10 µM was -7.88%. Compound `OCC1CCCN1c1cc(NCCc2ccsc2)ncn1` (stereo unspecified) has a cytotoxicity at 10 µM of 8.51%. For `Cc1sc2nc(C(F)(F)F)nc(N3CCN(C)CC3)c2c1C`, the cytotoxicity at 10 µM was -3.47%. Compound `CCSC1(CNc2ncc(Br)cn2)CCOCC1` has a cytotoxicity at 10 µM of -2.72%. With `CCOc1ccc(C(F)(F)F)cc1NCc1nc(C)c(C)o1` the cytotoxicity at 10 µM was -45.3%. `CSCC(CCO)NC(=O)c1cccc(F)c1Cl` (stereo unspecified) showed a cytotoxicity at 10 µM of 11.7%. Compound `COCCN1CCN(CC(=O)N(C)Cc2ccsc2)CC1` has a cytotoxicity at 10 µM of -153%. `CCN(CC)C(=O)N1CCN(C2=NCC(C)S2)CC1` (stereo unspecified) showed a cytotoxicity at 10 µM of -148%. `Cc1ccc(CNCc2cccc3cn[nH]c23)c(OC2CCOC2)c1` (stereo unspecified) gave a cytotoxicity at 10 µM of 9.6%. Compound `COCc1nc(CNc2cccc(-c3nc(C)c(C)o3)c2)cs1` has a cytotoxicity at 10 µM of 5.11%. In the case of `CC1CN(C)CCN1C(=O)c1cnn(-c2ccc(Cl)cc2)c1` (stereo unspecified), the cytotoxicity at 10 µM is reported as -22.7%. In the case of `Clc1ccc(CN2CCc3c(ncn3C3CC3)C2)c2ncccc12`, the cytotoxicity at 10 µM is reported as 14%. For `CSC1(CNC(=O)NC(C)c2ccc(F)c(F)c2)CCOCC1` (stereo unspecified), the cytotoxicity at 10 µM was 1.71%. Work on `CS(=O)(=O)CCC(=O)NC1(c2cccc(C(F)(F)F)c2)CCC1` yielded a cytotoxicity at 10 µM of -40.1%. For `Cc1cnc(CN(Cc2cccc(O)c2)CC2CC2)cn1`, the cytotoxicity at 10 µM was 16.7%. `COc1c(C2CCCN2Cc2cn3ccsc3n2)c(C)nn1C` (stereo unspecified) showed a cytotoxicity at 10 µM of -51.2%. `Cc1ncc(CNCC(=O)NC2CCCCC2)n1-c1ccccc1` gave a cytotoxicity at 10 µM of -4.75%. In the case of `CN(C)C(=O)N1CCC(c2nc3ccc(-c4ccccc4)cn3n2)CC1`, the cytotoxicity at 10 µM is reported as 5.9%. `COCC(=O)N1CCC2(C1)c1ccccc1S(=O)(=O)N2C` (stereo unspecified) showed a cytotoxicity at 10 µM of 3.57%. With `O=C(NCc1ccco1)N1CCC(n2cc(-c3ccccn3)nn2)CC1` the cytotoxicity at 10 µM was 16.9%. Work on `COCCN(CCOC)c1nc2c(s1)c(C)nn2C` yielded a cytotoxicity at 10 µM of -40.5%. In the case of `O=C(O)[C@@H]1CN(C(=O)c2ccc(F)c(F)c2)C[C@H]1c1cccc(F)c1`, the cytotoxicity at 10 µM is reported as -113%. Work on `CC(=O)N[C@@H]1CN(C2CCN(c3cccc(C)c3C)CC2)C[C@H]1C(C)C` yielded a cytotoxicity at 10 µM of -11.7%. Work on `COc1ccc(-c2nccn2C[C@@H]2CCCN3CCCC[C@H]23)cc1` yielded a cytotoxicity at 10 µM of 4.71%. In the case of `CC(C)C1CN(S(=O)(=O)N2CCCC2)CCCN1Cc1ccc(F)cc1` (stereo unspecified), the cytotoxicity at 10 µM is reported as 7.2%. In the case of `CCC(CC)NCC(c1ccccn1)N1CCOCC1` (stereo unspecified), the cytotoxicity at 10 µM is reported as -44.8%. `CC(C)CN1CCc2[nH]cnc2C12CCN(C(=O)c1ccnn1C)CC2` showed a cytotoxicity at 10 µM of -4.77%. For `Cc1cnn(CCCn2ncc(N3CCC(CN)C3)cc2=O)c1` (stereo unspecified), the cytotoxicity at 10 µM was -48.2%. Compound `Cc1nsc(NC(=O)N2CCCCC2CCO)n1` (stereo unspecified) has a cytotoxicity at 10 µM of -45.7%. With `CN1CCN(CCCNCc2cc(O)c3cc(F)ccc3n2)CC1` the cytotoxicity at 10 µM was -45.4%. `CCc1nccn1CCCNc1nccc(-c2c(C)nn(C)c2C)n1` showed a cytotoxicity at 10 µM of 2.96%. Work on `Cc1ccc2nc(C)cc(C(=O)N[C@H]3COC[C@@H]3N3CCOCC3)c2c1` yielded a cytotoxicity at 10 µM of -42.2%. `COc1cccc2c1OCC(C(=O)NCCc1nnc(C)s1)C2` (stereo unspecified) showed a cytotoxicity at 10 µM of -42.1%. With `Cc1cc(C(=O)NCCC(C)C)ccc1NS(C)(=O)=O` the cytotoxicity at 10 µM was 7.04%. `CN(C)S(=O)(=O)c1csc(C(=O)N2CCSCC2)c1` gave a cytotoxicity at 10 µM of -51.6%. `O=C(Cc1nc(-c2ccncc2)n[nH]1)NCCCN1CCOCC1` showed a cytotoxicity at 10 µM of -1.8%. Compound `COCCN(CC1CC1)c1nc(CCN)nc2sc(C)c(C)c12` has a cytotoxicity at 10 µM of 0.956%. For `CC(=O)c1c(C)nn(CC(=O)N2CCCC2c2ccc(C(N)=O)s2)c1C` (stereo unspecified), the cytotoxicity at 10 µM was 1.16%. Work on `COc1cccc(C(=O)N2CCCC(C(=O)CCc3ccccc3)C2)c1` (stereo unspecified) yielded a cytotoxicity at 10 µM of -20%. `CC(C)c1cc(NCC(C)N2CCCC2)n2nccc2n1` (stereo unspecified) showed a cytotoxicity at 10 µM of -12.4%. With `CSCC(=O)N1CCC2(CC1)c1ccccc1CC2O` (stereo unspecified) the cytotoxicity at 10 µM was -19.8%. Compound `CN1CCC(Oc2ccc(NC(=O)c3cccc(Cl)c3)cc2)CC1` has a cytotoxicity at 10 µM of -8.45%. With `CCc1nccn1C1CCCN(C(=O)c2cnc3onc(C)c3c2)C1` (stereo unspecified) the cytotoxicity at 10 µM was -15.9%. `Cc1nn(-c2ccccc2)cc1C(=O)N1CCCC(n2cccn2)C1` (stereo unspecified) showed a cytotoxicity at 10 µM of 1.3%. For `CC(=O)N(Cc1noc(C)n1)C1CCN(Cc2ccon2)C1` (stereo unspecified), the cytotoxicity at 10 µM was 4.74%. For `CC1(C)CC(N(Cc2ccccc2)Cc2cccnc2)CC(C)(C)N1`, the cytotoxicity at 10 µM was 2.67%. `Cc1cccc(N2CC[C@H]3[C@H](CO[C@@H]3CN(C)Cc3ccco3)C2)n1` showed a cytotoxicity at 10 µM of 13.8%. Compound `c1ccc(N2CC[C@@H]3CN(Cc4ccncc4)CCO[C@@H]3C2)cc1` has a cytotoxicity at 10 µM of 9.49%. With `COc1cccc(CN(Cc2ccco2)Cc2cnc(C)n2C)c1` the cytotoxicity at 10 µM was 3.65%. For `CS(=O)(=O)NC[C@]12COC[C@H]1CN(CCc1ccccc1)C2`, the cytotoxicity at 10 µM was 12.3%. `C1CCC(CO[C@@H]2CC[C@H]3[C@H]2OCCN3CC2CCOCC2)C1` gave a cytotoxicity at 10 µM of 11.4%. `CS(=O)(=O)N1C[C@@H]2COC[C@]2(CN2CCOCC2)C1` showed a cytotoxicity at 10 µM of 0.472%. `CN1CCN(S(=O)(=O)c2cccc(F)c2)Cc2cccnc21` showed a cytotoxicity at 10 µM of -110%. With `Cc1nc(CN2CCCn3cnc(COC(C)C)c3C2)cs1` the cytotoxicity at 10 µM was -73.4%. For `Cc1n[nH]cc1CNCc1cccc(OCC(F)(F)F)c1`, the cytotoxicity at 10 µM was 2.75%. Compound `Cc1cc(CN2C[C@@H](C)[C@@]3(CCN(C)C3=O)C2)oc1C` has a cytotoxicity at 10 µM of 8.34%. Compound `Cc1cccc(C(=O)N2CC[C@@H]3[C@H]2CCC(=O)N3c2ccccc2)n1` has a cytotoxicity at 10 µM of -94.8%. `CC(C)CNC(=O)[C@H]1C[C@H]2CN(Cc3cccnc3)C[C@@H]1O2` gave a cytotoxicity at 10 µM of -1.16%.
